Reference: ChEMBL document CHEMBL1250470, “Synthesis and CYP24A1 inhibitory activity of (E)-2-(2-substituted benzylidene)- and 2-(2-substituted benzyl)-6-methoxy-tetralones” (Eur J Med Chem, 2010)

Assays:
Format in all cases: cell-based, CHO
[1] = biological target: T1, 1,25-dihydroxyvitamin D(3) 24-hydroxylase, mitochondrial (Homo sapiens, UniProt Q07973); test: Inhibition of CYP24A1 expressed in […]
T1 sequence (Q07973 whole entry): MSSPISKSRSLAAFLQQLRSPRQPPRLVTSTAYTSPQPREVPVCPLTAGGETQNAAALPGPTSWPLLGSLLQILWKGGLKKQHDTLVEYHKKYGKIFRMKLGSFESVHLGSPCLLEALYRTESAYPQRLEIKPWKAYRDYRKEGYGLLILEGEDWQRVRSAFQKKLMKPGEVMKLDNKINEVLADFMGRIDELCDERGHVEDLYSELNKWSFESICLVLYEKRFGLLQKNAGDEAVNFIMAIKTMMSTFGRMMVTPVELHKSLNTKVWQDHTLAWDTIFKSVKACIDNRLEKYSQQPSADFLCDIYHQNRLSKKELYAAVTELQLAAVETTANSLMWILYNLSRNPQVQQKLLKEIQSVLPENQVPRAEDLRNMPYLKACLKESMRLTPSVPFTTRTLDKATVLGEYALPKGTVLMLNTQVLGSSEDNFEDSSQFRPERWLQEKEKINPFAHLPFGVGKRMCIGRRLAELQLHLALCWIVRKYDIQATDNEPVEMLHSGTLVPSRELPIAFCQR

[2] = biological target: 1,25-dihydroxyvitamin D(3) 24-hydroxylase, mitochondrial (Homo sapiens, UniProt Q07973, L148F); test: Inhibition of CYP24A1 L148F mutant expressed in […]
Chain of 1,25-dihydroxyvitamin D(3) 24-hydroxylase, mitochondrial (Homo sapiens, UniProt Q07973, L148F) (Q07973 36-514 L148F limits assumed): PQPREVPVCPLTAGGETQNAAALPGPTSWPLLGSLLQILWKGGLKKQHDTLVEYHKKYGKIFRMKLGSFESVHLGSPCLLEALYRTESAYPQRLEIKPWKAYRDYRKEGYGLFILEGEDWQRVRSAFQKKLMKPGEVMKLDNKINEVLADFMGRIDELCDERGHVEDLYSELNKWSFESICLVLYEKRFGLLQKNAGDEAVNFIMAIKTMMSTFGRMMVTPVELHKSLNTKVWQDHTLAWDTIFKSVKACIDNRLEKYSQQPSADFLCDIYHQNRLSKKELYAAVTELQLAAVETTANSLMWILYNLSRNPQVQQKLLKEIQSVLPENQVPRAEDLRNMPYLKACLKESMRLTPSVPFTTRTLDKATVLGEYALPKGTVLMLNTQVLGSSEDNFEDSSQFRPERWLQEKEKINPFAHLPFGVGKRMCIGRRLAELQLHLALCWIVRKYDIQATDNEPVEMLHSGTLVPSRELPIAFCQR
Outline: (§1)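 V79-4 Chinese hamster lung fibroblasts stably expressing wild-type or mutant (L148F, M416T) CYP24A1 were grown in DMEM with FCS, antibiotics and hygromycin at 5% CO₂, then subcultured into 6-well plates for 24 h. Incubation was for 6 h in 1% BSA DMEM with 100,000 CPM/well [1β-³H]1α,25-(OH)₂D₃ and DPPD antioxidant. Inhibitors, from ethanol stocks, were tested at 10⁻⁴–10⁻⁷ M. Methanol stopped the reaction, followed by scintillation counting.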

[3] = biological target: 1,25-dihydroxyvitamin D(3) 24-hydroxylase, mitochondrial (Homo sapiens, UniProt Q07973, M416T); test: Inhibition of CYP24A1 M416T mutant expressed in […]; outline: as §1
Chain of 1,25-dihydroxyvitamin D(3) 24-hydroxylase, mitochondrial (Homo sapiens, UniProt Q07973, M416T) (Q07973 36-514 M416T limits assumed): as the sequence (Q07973 36-514 L148F limits assumed) above, with F113L, M381T counted along it

[4] = biological target: T2, Sterol 26-hydroxylase, mitochondrial (Homo sapiens, UniProt Q02318); test: Inhibition of CYP27A1 expressed in […]
T2 sequence (Q02318 whole entry): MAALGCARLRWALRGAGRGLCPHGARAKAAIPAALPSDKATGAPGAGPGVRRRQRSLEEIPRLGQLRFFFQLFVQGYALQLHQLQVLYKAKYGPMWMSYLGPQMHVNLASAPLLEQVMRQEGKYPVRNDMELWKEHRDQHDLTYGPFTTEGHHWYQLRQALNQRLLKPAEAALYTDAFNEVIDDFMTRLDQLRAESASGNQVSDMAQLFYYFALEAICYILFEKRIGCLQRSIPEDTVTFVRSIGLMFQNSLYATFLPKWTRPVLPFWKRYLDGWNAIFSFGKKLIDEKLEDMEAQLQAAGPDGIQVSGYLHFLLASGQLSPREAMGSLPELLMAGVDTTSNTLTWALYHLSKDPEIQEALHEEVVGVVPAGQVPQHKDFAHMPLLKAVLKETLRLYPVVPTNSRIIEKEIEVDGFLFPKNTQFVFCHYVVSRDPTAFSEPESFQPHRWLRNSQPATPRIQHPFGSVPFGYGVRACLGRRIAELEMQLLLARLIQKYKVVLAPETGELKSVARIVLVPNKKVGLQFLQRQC
Outline: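 V79-4 fibroblasts stably expressing wild-type CYP27A1 were cultured in supplemented DMEM and plated in 6-well plates 24 h before use. They were incubated for 24 h in 1% BSA DMEM with 1α-OH-D₃ substrate plus DPPD, with inhibitors at four concentrations (10⁻⁴–10⁻⁷ M). No-inhibitor, dead-cell and no-cell controls were included. Methanol stopped the reaction, then Bligh-Dyer extraction and silica HPLC with photodiode-array detection quantified the metabolite.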

| SMILES | IC50 [1] [µM] | inhibition (INH) [2] | inhibition (INH) [3] | IC50 [4] [µM] |
| --- | --- | --- | --- | --- |
| COc1ccc2c(c1)CCC(Cc1ccccc1CCc1ccccc1)C2=O (stereo not given) | 25.6 | Active | Active | – |
| COc1ccc2c(c1)CC/C(=C\c1ccccc1-c1ccccc1)C2=O | 111 | – | – | – |
| COc1ccc2c(c1)CC/C(=C\c1ccccc1/C=C/c1ccccc1)C2=O | 5.08 | – | – | 5.69 |
| COc1ccc2c(c1)CCC(Cc1ccccc1C(F)(F)F)C2=O (stereo not given) | 2.08 | – | – | 5.34 |
| CCc1ccccc1CC1CCc2cc(OC)ccc2C1=O (stereo not given) | 1.92 | – | – | 8.23 |
| COc1ccc2c(c1)CCC(Cc1ccccc1Br)C2=O (stereo not given) | 16.3 | – | – | 0.059 |
| COc1ccc2c(c1)CCC(Cc1ccccc1-c1ccccc1)C2=O (stereo not given) | 128 | – | – | – |
| COc1ccc2c(c1)CCC(Cc1ccccc1/C=C/c1ccccc1)C2=O (stereo not given) | 343 | – | – | – |
| COc1ccc2c(c1)CC/C(=C\c1ccccc1C(F)(F)F)C2=O | 11.2 | – | – | – |
| CCc1ccccc1/C=C1\CCc2cc(OC)ccc2C1=O | 10.8 | – | – | – |
| COc1ccc2c(c1)CC/C(=C\c1ccccc1C)C2=O | 480 | – | – | – |
| COc1ccc2c(c1)CCC(Cc1ccccc1C)C2=O (stereo not given) | 127 | – | – | – |
| COc1ccc2c(c1)CC/C(=C\c1ccccc1Br)C2=O | 122 | – | – | 4.33 |
